Reference: ChEMBL document CHEMBL4411341, “Photoactivatable Prodrug of Doxazolidine Targeting Exosomes” (J Med Chem, 2019)
Non-standard residues stand in square brackets, D forms with d. Residues, ends and D or L forms follow the SMILES beside them. *: point of attachment. X1 = COc1cc(C(C)OC(=O)N2CO[C@@H]3[C@H](C)O[C@@H](O[C@H]4C[C@](O)(C(=O)CO)Cc5c(O)c6c(c(O)c54)C(=O)c4c(OC)cccc4C6=O)C[C@@H]32)c([N+](=O)[O-])cc1OCC(=O)NCCOCCOCCOCCn1nnc2c1-c1ccccc1CN(C(=O)CCNC(=O)CCN1C(=O)CC(*)C1=O)c1ccccc1-2; X2 = COc1cc(C(C)OC(=O)N[C@H]2C[C@H](O[C@H]3C[C@](O)(C(=O)CO)Cc4c(O)c5c(c(O)c43)C(=O)c3c(OC)cccc3C5=O)O[C@@H](C)[C@H]2O)c([N+](=O)[O-])cc1OCC(=O)NCCOCCOCCOCCn1nnc2c1-c1ccccc1CN(C(=O)CCNC(=O)CCN1C(=O)CC(*)C1=O)c1ccccc1-2; Mpa = O=C(O)CCS

Assays:
[1] = test system: MDA-MB-231; assay: Growth inhibition of human MDA-MB-231 cells irradiated with UV light for 15 mins followed by 15 mins incubation and measured after 5 days by crystal violet-staining based assay; format: functional, cell-based; settings: MDA-MB-231, light or radiation study
Method in brief: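 MDA-MB-231 cells exposed to prodrug at various concentrations for 6 h in medium with 10% FBS, washed twice with PBS, then irradiated 15 min with UV black lamp (320-400 nm, max 350 nm, ~0.8 mW/cm2 at 12 cm). Held 15 min at room temperature, washed, refed, and grown until untreated cells reached 80% confluency or 5 days. Crystal violet read-out; IC50 from growth inhibition curves.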

[2] = test system: MDA-MB-231; assay: Growth inhibition of human MDA-MB-231 cells measured after 5 days in absence of irradiation by crystal violet-staining based assay; format: cell-based; settings: MDA-MB-231, 120 h
Method in brief: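 MDA-MB-231 cells given prodrug at various concentrations for 6 h in medium with 10% FBS, washed twice with PBS. Plate wrapped in aluminum foil to exclude ambient UV, no irradiation. Cells then washed, refed, and grown until untreated cells reached 80% confluency or 5 days. Cell density read by crystal violet staining; IC50 from growth inhibition curves.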

[3] = test system: MDA-MB-231; assay: Ratio of IC50 for human MDA-MB-231 cells in absence of irradiation to IC50 for human MDA-MB-231 cells in presence of irradiation
[4] = Drug uptake in human MDA-MB-231 cells at 1 uM after 6 hrs by flow cytometry; format: ADME, cell-based; settings: mda-mb-231, 6 h
Method in brief: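 MDA-MB-231 cells incubated 6 h with 1 µM compound. Uptake read by flow cytometry, with fluorescence intensity normalized to untreated cells. Three biologically independent experiments; standard deviation of mean fluorescence intensity.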

[5] = Drug uptake in human MDA-MB-231 cells at 5 uM after 3 hrs by NucBlue live cell stain-based confocal microscopy; format: ADME; settings: mda-mb-231, 3 h
Method in brief: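 MDA-MB-231 cells exposed to 5 µM conjugate for 3 h, then imaged by confocal microscopy at 40x using anthracycline fluorescence; untreated cells imaged as reference.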

[6] = test system: MDA-MB-231; assay: Cytotoxicity against human MDA-MB-231 cells at 10 uM after 6 hrs by NucBlue live cell stain-based confocal microscopy; settings: mda-mb-231, 6 h
[7] = Binding affinity to exosomes in human MDA-MB-231 cells assessed as co-localization of compound with exosomes out side nucleus area at 1 uM after 1 to 6 hrs using Cy5-labeled peptides by Hoechst-staining based assay; format: ADME, subcellular, Exosome; settings: mda-mb-231, 1 µM
Method in brief: (§1)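 Cy5-labeled L- or D-MARCKS-ED peptide (1 µM) was co-incubated with fluorescent dye-labeled exosomes on MDA-MB-231 cells for 6 h. Peptide and exosome signals were then examined by confocal microscopy, including higher-magnification 3D images, to assess co-localization relative to the nucleus.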

[8] = Binding affinity to exosomes in human MDA-MB-231 cells assessed as co-localization of compound with exosomes at 1 uM after 1 to 6 hrs using Cy5-labeled peptides by Hoechst-staining based assay; format: ADME, subcellular, Exosome; settings: mda-mb-231, 1 µM; method in brief: as §1
[9] = Binding affinity to exosomes in human MDA-MB-231 cells assessed as co-localization of compound with exosomes on plasma membrane at 1 uM after 1 hr using Cy5-labeled peptides by Hoechst-staining based assay; format: ADME, Exosome; settings: mda-mb-231, 1 h
[10] = Drug uptake in human HMEC cells at 1 uM after 1 to 6 hrs using Cy5-labeled peptides by confocal microscopy
[11] = Drug uptake in human MDA-MB-231 cells at 1 uM after 1 to 6 hrs using Cy5-labeled peptides by confocal microscopy; settings: mda-mb-231, 1 µM
[12] = Induction of exosomes-mediated drug uptake in human […] cells at 1 uM after 6 hrs in presence of cellmask orange-labeled exosomes by tritc channel based assay; settings: mda-mb-231, 6 h; method in brief: as §1
[13] = Induction of exosomes-mediated drug uptake in human […] cells at 1 uM after 6 hrs in presence of cellmask orange-labeled exosomes by Cy5 channel-based assay; settings: mda-mb-231, 6 h; method in brief: as §1

Row | Drug uptake [10] | Drug uptake [11] | Compound | IC50 [1] [nM] | IC50 [2] [µM] | Ratio IC50 [3] | Drug uptake [4] | other results
1 |  |  | COc1cc(C(C)OC(=O)N2CO[C@@H]3[C@H](C)O[C@@H](O[C@H]4C[C@](O)(C(=O)CO)Cc5c(O)c6c(c(O)c54)C(=O)c4c(OC)cccc4C6=O)C[C@@H]32)c([N+](=O)[O-])cc1OCC(=O)NCCOCCOCCOCCn1nnc2c1-c1ccccc1CN(C(=O)CCNC(=O)CCN1C(=O)CC(SCCC(=O)N[C@@H](CCCCN)C(=O)N[C@@H](CCCCN)C(=O)N[C@@H](CCCCN)C(=O)N[C@@H](CCCCN)C(=O)N[C@@H](CCCCN)C(=O)N[C@@H](CCCNC(=N)N)C(=O)N[C@@H](Cc3ccccc3)C(=O)N[C@@H](CO)C(=O)N[C@@H](Cc3ccccc3)C(=O)N[C@@H](CCCCN)C(=O)N[C@@H](CCCCN)C(=O)N[C@@H](CO)C(=O)N[C@@H](Cc3ccccc3)C(=O)N[C@@H](CCCCN)C(=O)N[C@@H](CC(C)C)C(=O)N[C@@H](CO)C(=O)NCC(=O)N[C@@H](Cc3ccccc3)C(=O)N[C@@H](CO)C(=O)N[C@@H](Cc3ccccc3)C(=O)N[C@@H](CCCCN)C(=O)N[C@@H](CCCCN)C(=O)N[C@@H](CC(N)=O)C(=O)N[C@@H](CCCCN)C(=O)N[C@@H](CCCCN)C(N)=O)C1=O)c1ccccc1-2 (stereo partly specified) | 15 | 2.5 | 170 | Active | Drug uptake [5]: Active; Activity [6]: Toxic
2 |  |  | CC(C)C[C@H](NC(=O)[C@H](CCCCN)NC(=O)[C@H](Cc1ccccc1)NC(=O)[C@H](CO)NC(=O)[C@H](CCCCN)NC(=O)[C@H](CCCCN)NC(=O)[C@H](Cc1ccccc1)NC(=O)[C@H](CO)NC(=O)[C@H](Cc1ccccc1)NC(=O)[C@H](CCCNC(=N)N)NC(=O)[C@H](CCCCN)NC(=O)[C@H](CCCCN)NC(=O)[C@H](CCCCN)NC(=O)[C@H](CCCCN)NC(=O)[C@@H](N)CCCCN)C(=O)N[C@@H](CO)C(=O)NCC(=O)N[C@@H](Cc1ccccc1)C(=O)N[C@@H](CO)C(=O)N[C@@H](Cc1ccccc1)C(=O)N[C@@H](CCCCN)C(=O)N[C@@H](CCCCN)C(=O)N[C@@H](CC(N)=O)C(=O)N[C@@H](CCCCN)C(=O)N[C@@H](CCCCN)C(N)=O |  |  |  |  | Activity [7]: Active; Activity [8]: Active; Activity [9]: Active
3 | Not Active | Not Active | H-GGDYDKIGKNDA-OH |  |  |  |  | 
4 |  |  | COc1cc(C(C)OC(=O)N2CO[C@@H]3[C@H](C)O[C@@H](O[C@H]4C[C@](O)(C(=O)CO)Cc5c(O)c6c(c(O)c54)C(=O)c4c(OC)cccc4C6=O)C[C@@H]32)c([N+](=O)[O-])cc1OCC(=O)NCCOCCOCCOCCn1nnc2c1-c1ccccc1CN(C(=O)CCNC(=O)CCN1C(=O)CC(SCCC(=O)N[C@H](CCCCN)C(=O)N[C@H](CCCCN)C(=O)N[C@H](CCCCN)C(=O)N[C@H](CCCCN)C(=O)N[C@H](CCCCN)C(=O)N[C@H](CCCNC(=N)N)C(=O)N[C@H](Cc3ccccc3)C(=O)N[C@H](CO)C(=O)N[C@H](Cc3ccccc3)C(=O)N[C@H](CCCCN)C(=O)N[C@H](CCCCN)C(=O)N[C@H](CO)C(=O)N[C@H](Cc3ccccc3)C(=O)N[C@H](CCCCN)C(=O)N[C@H](CC(C)C)C(=O)N[C@H](CO)C(=O)NCC(=O)N[C@H](Cc3ccccc3)C(=O)N[C@H](CO)C(=O)N[C@H](Cc3ccccc3)C(=O)N[C@H](CCCCN)C(=O)N[C@H](CCCCN)C(=O)N[C@H](CC(N)=O)C(=O)N[C@H](CCCCN)C(=O)N[C@H](CCCCN)C(N)=O)C1=O)c1ccccc1-2 (stereo partly specified) | 42 | 2 | 130 | Active | Drug uptake [5]: Active; Activity [6]: Toxic
5 | Not Active | Not Active | H-DDDDDRASADDSADLSGASADDDDD-OH |  |  |  |  | 
6 |  |  | CC[C@H](C)[C@H](NC(=O)[C@H](CCCCN)NC(=O)[C@H](CC(=O)O)NC(=O)[C@H](Cc1ccc(O)cc1)NC(=O)[C@H](CC(=O)O)NC(=O)CNC(=O)CNC(=O)CCSC1CC(=O)N(CCC(=O)NCCC(=O)N2Cc3ccccc3-c3c(nnn3CCOCCOCCOCCNC(=O)COc3cc([N+](=O)[O-])c(C(C)OC(=O)N4CO[C@@H]5[C@H](C)O[C@@H](O[C@H]6C[C@](O)(C(=O)CO)Cc7c(O)c8c(c(O)c76)C(=O)c6c(OC)cccc6C8=O)C[C@@H]54)cc3OC)-c3ccccc32)C1=O)C(=O)NCC(=O)N[C@@H](CCCCN)C(=O)N[C@@H](CC(N)=O)C(=O)N[C@@H](CC(=O)O)C(=O)N[C@@H](C)C(N)=O (stereo partly specified) ([Mpa](X1)GGDYDKIGKNDA-NH2) | 1300 | 11 | 8.5 | Not Active | 
7 | Active | Active | H-KKKGKKNSSKKFFFFSKFKLSRKKK-NH2 |  |  |  |  | 
8 | Active | Active | CC(C)C[C@@H](NC(=O)[C@@H](CCCCN)NC(=O)[C@@H](Cc1ccccc1)NC(=O)[C@@H](CO)NC(=O)[C@@H](CCCCN)NC(=O)[C@@H](CCCCN)NC(=O)[C@@H](Cc1ccccc1)NC(=O)[C@@H](CO)NC(=O)[C@@H](Cc1ccccc1)NC(=O)[C@@H](CCCNC(=N)N)NC(=O)[C@@H](CCCCN)NC(=O)[C@@H](CCCCN)NC(=O)[C@@H](CCCCN)NC(=O)[C@@H](CCCCN)NC(=O)[C@H](N)CCCCN)C(=O)N[C@H](CO)C(=O)NCC(=O)N[C@H](Cc1ccccc1)C(=O)N[C@H](CO)C(=O)N[C@H](Cc1ccccc1)C(=O)N[C@H](CCCCN)C(=O)N[C@H](CCCCN)C(=O)N[C@H](CC(N)=O)C(=O)N[C@H](CCCCN)C(=O)N[C@H](CCCCN)C(N)=O |  |  |  |  | Activity [7]: Active; Activity [8]: Active; Drug uptake [12]: Active; Drug uptake [13]: Active; Activity [9]: Active
9 |  |  | COc1cc(C(C)OC(=O)N[C@H]2C[C@H](O[C@H]3C[C@](O)(C(=O)CO)Cc4c(O)c5c(c(O)c43)C(=O)c3c(OC)cccc3C5=O)O[C@@H](C)[C@H]2O)c([N+](=O)[O-])cc1OCC(=O)NCCOCCOCCOCCn1nnc2c1-c1ccccc1CN(C(=O)CCNC(=O)CCN1C(=O)CC(SCCC(=O)N[C@@H](CCCCN)C(=O)N[C@@H](CCCCN)C(=O)N[C@@H](CCCCN)C(=O)N[C@@H](CCCCN)C(=O)N[C@@H](CCCCN)C(=O)N[C@@H](CCCNC(=N)N)C(=O)N[C@@H](Cc3ccccc3)C(=O)N[C@@H](CO)C(=O)N[C@@H](Cc3ccccc3)C(=O)N[C@@H](CCCCN)C(=O)N[C@@H](CCCCN)C(=O)N[C@@H](CO)C(=O)N[C@@H](Cc3ccccc3)C(=O)N[C@@H](CCCCN)C(=O)N[C@@H](CC(C)C)C(=O)N[C@@H](CO)C(=O)NCC(=O)N[C@@H](Cc3ccccc3)C(=O)N[C@@H](CO)C(=O)N[C@@H](Cc3ccccc3)C(=O)N[C@@H](CCCCN)C(=O)N[C@@H](CCCCN)C(=O)N[C@@H](CC(N)=O)C(=O)N[C@@H](CCCCN)C(=O)N[C@@H](CCCCN)C(N)=O)C1=O)c1ccccc1-2 (stereo partly specified) ([Mpa](X2)KKKKKRFSFKKSFKLSGFSFKKNKK-NH2) | 1200 | 6.5 | 5.4 | Active | 
